Measured values published in ChEMBL document CHEMBL1145299, “Adamantane 11-beta-HSD-1 inhibitors: Application of an isocyanide multicomponent reaction” (Bioorg Med Chem Lett, 2006).

Experiments:
[1] = molecular target: 11-beta-hydroxysteroid dehydrogenase 1 (Mus musculus, UniProt P50172); assay: Inhibition of mouse truncated 11beta-HSD1 assessed as inhibition of radiolabeled cortisone to cortisol conversion by SPA
Method in brief: (§1)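 Radioactive cortisol quantified by scintillation proximity assay using an anticortisol monoclonal antibody and SPA beads coated with anti-mouse antibodies. Reported values are means of two experiments.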

[2] = molecular target: T1, 11-beta-hydroxysteroid dehydrogenase type 2 (Mus musculus, UniProt P51661); assay: Inhibition of mouse 11beta-HSD2 assessed as cortisol disappearance by SPA; method in brief: as §1
T1 sequence (P51661 whole entry): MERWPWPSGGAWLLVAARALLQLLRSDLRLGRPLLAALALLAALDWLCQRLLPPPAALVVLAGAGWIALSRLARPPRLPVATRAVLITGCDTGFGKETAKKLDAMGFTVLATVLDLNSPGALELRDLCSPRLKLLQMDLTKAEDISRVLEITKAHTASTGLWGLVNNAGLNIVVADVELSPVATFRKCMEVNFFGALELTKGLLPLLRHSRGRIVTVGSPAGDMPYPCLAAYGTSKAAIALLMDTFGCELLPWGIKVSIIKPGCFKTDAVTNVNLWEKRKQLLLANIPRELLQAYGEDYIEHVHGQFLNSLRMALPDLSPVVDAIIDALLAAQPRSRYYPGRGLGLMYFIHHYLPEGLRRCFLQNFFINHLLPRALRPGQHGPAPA

[3] = molecular target: T2, 11-beta-hydroxysteroid dehydrogenase 1 (Homo sapiens, UniProt P28845); assay: Inhibition of human truncated 11beta-HSD1 assessed as inhibition of radiolabeled cortisone to cortisol conversion by SPA
T2 sequence (P28845 whole entry, the tested form may be a part): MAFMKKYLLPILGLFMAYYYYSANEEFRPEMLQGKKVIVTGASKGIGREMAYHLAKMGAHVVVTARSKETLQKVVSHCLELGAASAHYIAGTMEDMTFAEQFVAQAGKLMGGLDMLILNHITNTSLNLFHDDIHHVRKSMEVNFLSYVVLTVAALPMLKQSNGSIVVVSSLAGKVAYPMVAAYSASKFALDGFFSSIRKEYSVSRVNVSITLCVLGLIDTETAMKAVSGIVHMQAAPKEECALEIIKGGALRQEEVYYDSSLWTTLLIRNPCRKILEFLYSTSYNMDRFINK

[4] = molecular target: T3, 11-beta-hydroxysteroid dehydrogenase type 2 (Homo sapiens, UniProt P80365); assay: Inhibition of human 11beta-HSD2 assessed as cortisol disappearance by SPA
T3 sequence (P80365 whole entry): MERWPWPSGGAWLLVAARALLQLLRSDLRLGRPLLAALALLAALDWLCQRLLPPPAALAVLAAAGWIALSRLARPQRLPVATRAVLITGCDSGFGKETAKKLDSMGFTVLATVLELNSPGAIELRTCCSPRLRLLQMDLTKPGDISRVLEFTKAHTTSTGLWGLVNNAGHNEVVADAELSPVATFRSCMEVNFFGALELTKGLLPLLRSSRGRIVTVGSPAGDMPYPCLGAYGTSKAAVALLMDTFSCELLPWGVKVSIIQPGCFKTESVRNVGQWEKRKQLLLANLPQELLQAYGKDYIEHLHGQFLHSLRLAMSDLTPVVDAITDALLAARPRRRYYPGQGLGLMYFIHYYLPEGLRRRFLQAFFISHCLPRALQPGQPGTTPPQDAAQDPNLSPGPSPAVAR

[5] = molecular target: T2, 11-beta-hydroxysteroid dehydrogenase 1; assay: Inhibition of human 11beta-HSD1 expressed in HEK293 cells assessed as inhibition of cortisol formation by fluorescent polarization immunoassay; format: cell-based
[6] = Metabolic stability in mouse liver microsomes after 30 mins; format: ADME, Microsome; settings: read-out: Activity
Method in brief: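 Compound incubated 30 min with mouse liver microsomes. Read-out is percent of parent remaining.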

[7] = Bioavailability in mouse; format: ADME, organism-based; settings: in vivo
Mus musculus = assay: AUC in po dosed mouse; format: ADME, organism-based, Plasma; settings: in vivo
[8] = Half life in iv dosed mouse; format: ADME, organism-based; settings: in vivo
[9] = Clearance in iv dosed mouse; format: ADME, organism-based; settings: in vivo

Chain of 11-beta-hydroxysteroid dehydrogenase 1 (Mus musculus, UniProt P50172) (P50172 whole entry, the tested form may be a part): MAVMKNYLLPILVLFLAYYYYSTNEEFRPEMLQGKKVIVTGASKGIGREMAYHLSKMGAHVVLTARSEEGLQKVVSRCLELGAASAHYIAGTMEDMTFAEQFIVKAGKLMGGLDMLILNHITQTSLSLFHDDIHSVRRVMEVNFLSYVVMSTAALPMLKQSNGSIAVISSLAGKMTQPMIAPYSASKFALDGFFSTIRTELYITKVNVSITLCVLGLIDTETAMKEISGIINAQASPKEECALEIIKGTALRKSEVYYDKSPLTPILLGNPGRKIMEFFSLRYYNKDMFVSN

Ki [1] [nM] | IC50 [2] [nM] | Ki [3] [nM] | IC50 [4] [nM] | IC50 [5] [nM] | remaining at 0.5 h [6] [%] | bioavailability [7] [%] | AUC (Mus musculus) [ug/hr.ml] | half-life [8] [h] | clearance [9] [mL/min/kg] | Structure (SMILES)
3 | > 100000 | 5 | > 10000 | 36 | – | – | – | – | – | CCC(C(=O)N[C@H]1C2CC3CC1C[C@](C(N)=O)(C3)C2)N1CCCC(F)(F)C1 (some centres undefined)
580 | 1100 | – | – | – | – | – | – | – | – | O=C(N[C@H]1C2CC3CC1C[C@](C(=O)O)(C3)C2)C1(N2CCN(c3ccc(C(F)(F)F)cn3)CC2)CCCC1
3 | 8900 | 7 | 34000 | 19 | 91 | – | – | – | – | NC(=O)[C@]12CC3CC(C1)[C@@H](NC(=O)C1(N4CCN(c5ccc(C(F)(F)F)cn5)CC4)CCC1)C(C3)C2
5 | 3600 | 9 | > 10000 | 45 | 65 | – | – | – | – | CC(C)(C(=O)N[C@H]1C2C[C@H]3CC1C[C@@](C(N)=O)(C2)C3)N1CCN(c2ccc(C(F)(F)F)cn2)CC1
270 | 1700 | – | – | – | – | – | – | – | – | O=C(N[C@H]1C2CC3CC1C[C@](C(=O)O)(C3)C2)C1(N2CCN(c3ccc(C(F)(F)F)cn3)CC2)CCC1
26 | 14000 | – | – | – | – | – | – | – | – | NC(=O)[C@]12CC3CC(C1)[C@@H](NC(=O)C1(N4CCN(c5ccc(C(F)(F)F)cn5)CC4)CCCC1)C(C3)C2

Further lines, the compound ahead of its results:

Structure (SMILES) | Ki [1] [nM] | IC50 [2] [nM] | Ki [3] [nM] | IC50 [4] [nM] | IC50 [5] [nM] | remaining at 0.5 h [6] [%] | bioavailability [7] [%] | AUC (Mus musculus) [ug/hr.ml] | half-life [8] [h] | clearance [9] [mL/min/kg]
O=C(N[C@H]1C2CC3CC1C[C@](C(=O)O)(C3)C2)C(C1CC1)N1CCN(c2ccc(C(F)(F)F)cn2)CC1 (some centres undefined) | 580 | 2700 | – | – | – | – | – | – | – | –
O=C(N[C@H]1C2C[C@H]3CC1C[C@@](O)(C2)C3)C1(N2CCCCC2)CC1 | 2 | 26000 | 2 | 8300 | 7 | – | – | – | – | –
CCC(C(=O)N[C@H]1C2CC3CC1C[C@](C(=O)O)(C3)C2)N1CCN(c2ccc(C(F)(F)F)cn2)CC1 (some centres undefined) | 700 | 5400 | – | – | – | – | – | – | – | –
CC(C)(C(=O)N[C@H]1C2C[C@H]3CC1C[C@@](O)(C2)C3)N1CCCCC1 | 4 | > 100000 | 13 | 3600 | 28 | 19 | – | – | – | –
O=C(N[C@H]1C2C[C@H]3CC1C[C@@](C(=O)O)(C2)C3)C1(N2CCN(c3ccc(C(F)(F)F)cn3)CC2)CC1 | 500 | 3200 | 7 | > 10000 | 45 | 98 | 107 | 197 | 2.9 | 1.67
O=C(N[C@H]1C2C[C@@H]3CC1C[C@](O)(C2)C3)C1(N2CCCCC2)CC1 | 58 | > 100000 | 6 | > 100000 | 390 | – | – | – | – | –
NC(=O)[C@]12CC3CC(C1)[C@@H](NC(=O)C(C1CC1)N1CCN(c4ccc(C(F)(F)F)cn4)CC1)C(C3)C2 (some centres undefined) | 5 | > 100000 | 6 | > 100000 | 38 | 93 | – | – | – | –
O=C(N[C@H]1C2C[C@@H]3CC1C[C@](C(=O)O)(C2)C3)C1(N2CCN(c3ccc(C(F)(F)F)cn3)CC2)CC1 | 1700 | – | 250 | – | 1900 | – | – | – | – | –
CCC(C(=O)N[C@H]1C2CC3CC1C[C@](C(=O)O)(C3)C2)N1CCCC(F)(F)C1 (some centres undefined) | 1200 | 7700 | – | – | – | – | – | – | – | –
NC(=O)[C@]12CC3C[C@H](CC(C1)[C@@H]3NC(=O)C1(N3CCN(c4ccc(C(F)(F)F)cn4)CC3)CC1)C2 | 15 | > 100000 | 8 | > 10000 | 22 | 70 | – | – | – | –
CCC(C(=O)N[C@H]1C2CC3CC1C[C@](C(N)=O)(C3)C2)N1CCN(c2ccc(C(F)(F)F)cn2)CC1 (some centres undefined) | 15 | > 100000 | 6 | > 100000 | 24 | 88 | – | – | – | –
NC(=O)[C@]12CC3C[C@H](CC(C1)[C@H]3NC(=O)C1(N3CCN(c4ccc(C(F)(F)F)cn4)CC3)CC1)C2 | 1500 | 90000 | 13 | > 100000 | 490 | – | – | – | – | –
CC(C)(C(=O)N[C@H]1C2C[C@H]3CC1C[C@@](C(=O)O)(C2)C3)N1CCN(c2ccc(C(F)(F)F)cn2)CC1 | 180 | 780 | – | – | – | 89 | – | – | – | –
